{
  "source": "ChEMBL document CHEMBL1127405",
  "about": "“Synthesis and antitumor evaluation of bis[(pivaloyloxy)methyl] 2'-deoxy-5-fluorouridine 5'-monophosphate (FdUMP): a strategy to introduce nucleotides into cells” (J Med Chem, 1994)",
  "type_in_all_cases": "functional",
  "key": {"Mus musculus [1]": {"tested_on": "Mus musculus", "assay": "The compound was tested for increase in life span for mice implanted intraperitoneally with P-388/FU Leukemia cell line at 67 mg/kg", "settings": "P388, ip, route intraperitoneal", "how_it_was_run": "(§1)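 Male BDF1 mice, six per group, implanted ip with 1×10^6 P-388/0 or P-388/FU cells on day 0. Dosed ip daily for 5 days from 24 h post-implant, in saline or Emulphor 620 vehicle. Mice observed until death. %ILS = (T/C − 1)×100, from median survival of treated mice (T) versus saline-treated controls (C).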"}, "Mus musculus [2]": {"tested_on": "Mus musculus", "assay": "The compound was tested for increase in life span for mice implanted intraperitoneally with P-388/0 Leukemia cell line at 100 mg/kg", "settings": "P388, ip, route intraperitoneal", "how_it_was_run": "as §1"}, "Mus musculus [3]": {"tested_on": "Mus musculus", "assay": "The compound was tested for increase in life span for mice implanted intraperitoneally with P-388/0 Leukemia cell line at 150 mg/kg", "settings": "P388, ip, route intraperitoneal", "how_it_was_run": "as §1"}, "Mus musculus [4]": {"tested_on": "Mus musculus", "assay": "The compound was tested for increase in life span for mice implanted intraperitoneally with P-388/0 Leukemia cell line at 67 mg/kg", "settings": "P388, ip, route intraperitoneal", "how_it_was_run": "as §1"}, "Mus musculus [5]": {"tested_on": "Mus musculus", "assay": "The compound was tested for increase in life span for mice implanted intraperitoneally with P-388/FU Leukemia cell line at 100 mg/kg", "settings": "P388, ip, route intraperitoneal", "how_it_was_run": "as §1"}, "Mus musculus [6]": {"tested_on": "Mus musculus", "assay": "The compound was tested for increase in life span for mice implanted intraperitoneally with P-388/FU Leukemia cell line at 150 mg/kg", "settings": "P388, ip, route intraperitoneal", "how_it_was_run": "as §1"}, "Mus musculus [7]": {"tested_on": "Mus musculus", "assay": "The compound was tested for mean survival time for 15 mice implanted Intraperitoneally with P-388/0 Leukemia cell line at 100 mg/kg", "settings": "route intraperitoneal", "how_it_was_run": "(§2)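 P-388/0 or P-388/FU cells (1×10^6) implanted ip into male BDF1 mice on day 0. Dosing was ip, daily for 5 consecutive days beginning 24 h later, in saline or Emulphor 620 vehicle. Six mice per treated group. Animals followed to death and median survival time recorded in days. The control group had 15 mice.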"}, "Mus musculus [8]": {"tested_on": "Mus musculus", "assay": "The compound was tested for mean survival time for 15 mice implanted Intraperitoneally with P-388/0 Leukemia cell line at 150 mg/kg", "settings": "route intraperitoneal", "how_it_was_run": "as §2"}, "Mus musculus [9]": {"tested_on": "Mus musculus", "assay": "The compound was tested for mean survival time for 15 mice implanted Intraperitoneally with P-388/0 Leukemia cell line at 67 mg/kg", "settings": "route intraperitoneal", "how_it_was_run": "as §2"}, "Mus musculus [10]": {"tested_on": "Mus musculus", "assay": "The compound was tested for mean survival time for 15 mice implanted Intraperitoneally with P-388/FU Leukemia cell line at 100 mg/kg", "settings": "route intraperitoneal", "how_it_was_run": "as §2"}, "Mus musculus [11]": {"tested_on": "Mus musculus", "assay": "The compound was tested for mean survival time for 15 mice implanted Intraperitoneally with P-388/FU Leukemia cell line at 150 mg/kg", "settings": "route intraperitoneal", "how_it_was_run": "as §2"}, "Mus musculus [12]": {"tested_on": "Mus musculus", "assay": "The compound was tested for […] implanted Intraperitoneally with P-388/FU Leukemia cell line at 67 mg/kg", "settings": "route intraperitoneal"}, "Mus musculus [13]": {"tested_on": "Mus musculus", "assay": "The compound was tested for change in weight for mice implanted intraperitoneally with P-388/FU Leukemia cell line at 150 mg/kg", "settings": "route intraperitoneal", "how_it_was_run": "(§3)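 Male BDF1 mice inoculated ip on day 0 with 1 × 10^6 leukemia cells (six mice per group, average weight 22 g). Dosing ip once daily for 5 consecutive days starting 24 h after implantation. Fluoropyrimidine references in 0.9% saline; prodrugs formulated with Emulphor 620; vehicle controls 0.2 mL. Percent body weight change recorded per group.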"}, "Mus musculus [14]": {"tested_on": "Mus musculus", "assay": "The compound was tested for change in weight for mice implanted intraperitoneally with P-388/0 Leukemia cell line at 100 mg/kg", "settings": "route intraperitoneal", "how_it_was_run": "as §3"}, "Mus musculus [15]": {"tested_on": "Mus musculus", "assay": "The compound was tested for change in weight for mice implanted intraperitoneally with P-388/0 Leukemia cell line at 150 mg/kg", "settings": "route intraperitoneal", "how_it_was_run": "as §3"}, "Mus musculus [16]": {"tested_on": "Mus musculus", "assay": "The compound was tested for change in weight for mice implanted intraperitoneally with P-388/0 Leukemia cell line at 67 mg/kg", "settings": "route intraperitoneal", "how_it_was_run": "as §3"}, "Mus musculus [17]": {"tested_on": "Mus musculus", "assay": "The compound was tested for change in weight for mice implanted intraperitoneally with P-388/FU Leukemia cell line at 67 mg/kg", "settings": "route intraperitoneal", "how_it_was_run": "as §3"}, "Mus musculus [18]": {"tested_on": "Mus musculus", "assay": "The compound was tested for change in weight for mice implanted intraperitoneally with P-388/FU Leukemia cell line at 100 mg/kg", "settings": "route intraperitoneal", "how_it_was_run": "as §3"}, "Mus musculus [19]": {"tested_on": "Mus musculus", "assay": "The compound was tested for increase in life span for mice implanted intraperitoneally with P-388/FU Leukemia cell line at 40 mg/kg", "settings": "P388, ip, route intraperitoneal", "how_it_was_run": "as §1"}, "Mus musculus [20]": {"tested_on": "Mus musculus", "assay": "The compound was tested for increase in life span for mice implanted intraperitoneally with P-388/FU Leukemia cell line at 20 mg/kg", "settings": "P388, ip, route intraperitoneal", "how_it_was_run": "as §1"}, "Mus musculus [21]": {"tested_on": "Mus musculus", "assay": "The compound was tested for increase in life span for mice implanted intraperitoneally with P-388/0 Leukemia cell line at 20 mg/kg", "settings": "P388, ip, route intraperitoneal", "how_it_was_run": "as §1"}, "Mus musculus [22]": {"tested_on": "Mus musculus", "assay": "The compound was tested for increase in life span for mice implanted intraperitoneally with P-388/0 Leukemia cell line at 30 mg/kg", "settings": "P388, ip, route intraperitoneal", "how_it_was_run": "as §1"}, "Mus musculus [23]": {"tested_on": "Mus musculus", "assay": "The compound was tested for increase in life span for mice implanted intraperitoneally with P-388/FU Leukemia cell line at 30 mg/kg", "settings": "P388, ip, route intraperitoneal", "how_it_was_run": "as §1"}, "Mus musculus [24]": {"tested_on": "Mus musculus", "assay": "The compound was tested for mean survival time for 15 mice implanted Intraperitoneally with P-388/0 Leukemia cell line at 20 mg/kg", "settings": "route intraperitoneal", "how_it_was_run": "as §2"}, "Mus musculus [25]": {"tested_on": "Mus musculus", "assay": "The compound was tested for mean survival time for 15 mice implanted Intraperitoneally with P-388/0 Leukemia cell line at 30 mg/kg", "settings": "route intraperitoneal", "how_it_was_run": "as §2"}, "Mus musculus [26]": {"tested_on": "Mus musculus", "assay": "The compound was tested for mean survival time for 15 mice implanted Intraperitoneally with P-388/FU Leukemia cell line at 20 mg/kg", "settings": "route intraperitoneal", "how_it_was_run": "as §2"}, "Mus musculus [27]": {"tested_on": "Mus musculus", "assay": "The compound was tested for mean survival time for 15 mice implanted Intraperitoneally with P-388/FU Leukemia cell line at 30 mg/kg", "settings": "route intraperitoneal", "how_it_was_run": "as §2"}, "Mus musculus [28]": {"tested_on": "Mus musculus", "assay": "The compound was tested for mean survival time for 15 mice implanted Intraperitoneally with P-388/FU Leukemia cell line at 40 mg/kg", "settings": "route intraperitoneal", "how_it_was_run": "as §2"}, "Mus musculus [29]": {"tested_on": "Mus musculus", "assay": "The compound was tested for change in weight for mice implanted intraperitoneally with P-388/0 Leukemia cell line at 20 mg/kg", "settings": "route intraperitoneal", "how_it_was_run": "(§4)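 Male BDF1 mice (six per group, average 22 g) given 1×10^6 P-388 cells ip on day 0. Drug dosed ip once daily for 5 consecutive days, starting 24 h after implantation, in 0.9% saline or, where insoluble, Emulphor 620. Percentage body-weight change recorded per dose group.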"}, "Mus musculus [30]": {"tested_on": "Mus musculus", "assay": "The compound was tested for change in weight for mice implanted intraperitoneally with P-388/0 Leukemia cell line at 30 mg/kg", "settings": "route intraperitoneal", "how_it_was_run": "as §4"}, "Mus musculus [31]": {"tested_on": "Mus musculus", "assay": "The compound was tested for change in weight for mice implanted intraperitoneally with P-388/FU Leukemia cell line at 20 mg/kg", "settings": "route intraperitoneal", "how_it_was_run": "as §4"}, "Mus musculus [32]": {"tested_on": "Mus musculus", "assay": "The compound was tested for change in weight for mice implanted intraperitoneally with P-388/FU Leukemia cell line at 30 mg/kg", "settings": "route intraperitoneal", "how_it_was_run": "as §4"}, "Mus musculus [33]": {"tested_on": "Mus musculus", "assay": "The compound was tested for change in weight for mice implanted intraperitoneally with P-388/FU Leukemia cell line at 40 mg/kg", "settings": "route intraperitoneal", "how_it_was_run": "as §4"}},
  "data": [
    {"compound": "O=c1[nH]c(=O)n([C@H]2C[C@H](O)[C@@H](CO)O2)cc1F", "note": "[FLOXURIDINE]", "values": [
      {"measurement": "ILS at 67 mg/kg", "setting": "Mus musculus [1]", "value": 9, "unit": "%"},
      {"measurement": "ILS at 100 mg/kg", "setting": "Mus musculus [2]", "value": 73, "unit": "%"},
      {"measurement": "ILS at 150 mg/kg", "setting": "Mus musculus [3]", "value": 82, "unit": "%"},
      {"measurement": "ILS at 67 mg/kg", "setting": "Mus musculus [4]", "value": 45, "unit": "%"},
      {"measurement": "ILS at 100 mg/kg", "setting": "Mus musculus [5]", "value": 18, "unit": "%"},
      {"measurement": "ILS at 150 mg/kg", "setting": "Mus musculus [6]", "value": 18, "unit": "%"},
      {"measurement": "MST", "setting": "Mus musculus [7]", "value": 19, "unit": "days"},
      {"measurement": "MST", "setting": "Mus musculus [8]", "value": 20, "unit": "days"},
      {"measurement": "MST", "setting": "Mus musculus [9]", "value": 16, "unit": "days"},
      {"measurement": "MST", "setting": "Mus musculus [10]", "value": 13, "unit": "days"},
      {"measurement": "MST", "setting": "Mus musculus [11]", "value": 13, "unit": "days"},
      {"measurement": "MST", "setting": "Mus musculus [12]", "value": 12, "unit": "days"},
      {"measurement": "Weight change", "setting": "Mus musculus [13]", "value": -10, "unit": "%"},
      {"measurement": "Weight change", "setting": "Mus musculus [14]", "value": -4, "unit": "%"},
      {"measurement": "Weight change", "setting": "Mus musculus [15]", "value": -5, "unit": "%"},
      {"measurement": "Weight change", "setting": "Mus musculus [16]", "value": -2, "unit": "%"},
      {"measurement": "Weight change", "setting": "Mus musculus [17]", "value": -6, "unit": "%"},
      {"measurement": "Weight change", "setting": "Mus musculus [18]", "value": -10, "unit": "%"}
    ]},
    {"compound": "O=c1[nH]cc(F)c(=O)[nH]1", "note": "[FLUOROURACIL]", "values": [
      {"measurement": "ILS at 40 mg/kg", "setting": "Mus musculus [19]", "value": -18, "unit": "%"},
      {"measurement": "ILS at 20 mg/kg", "setting": "Mus musculus [20]", "value": -9, "unit": "%"},
      {"measurement": "ILS at 20 mg/kg", "setting": "Mus musculus [21]", "value": 45, "unit": "%"},
      {"measurement": "ILS at 30 mg/kg", "setting": "Mus musculus [22]", "value": 55, "unit": "%"},
      {"measurement": "ILS at 30 mg/kg", "setting": "Mus musculus [23]", "value": -18, "unit": "%"},
      {"measurement": "MST", "setting": "Mus musculus [24]", "value": 16, "unit": "days"},
      {"measurement": "MST", "setting": "Mus musculus [25]", "value": 17, "unit": "days"},
      {"measurement": "MST", "setting": "Mus musculus [26]", "value": 10, "unit": "days"},
      {"measurement": "MST", "setting": "Mus musculus [27]", "value": 9, "unit": "days"},
      {"measurement": "MST", "setting": "Mus musculus [28]", "value": 9, "unit": "days"},
      {"measurement": "Weight change", "setting": "Mus musculus [29]", "value": -5, "unit": "%"},
      {"measurement": "Weight change", "setting": "Mus musculus [30]", "value": -15, "unit": "%"},
      {"measurement": "Weight change", "setting": "Mus musculus [31]", "value": -6, "unit": "%"},
      {"measurement": "Weight change", "setting": "Mus musculus [32]", "value": -15, "unit": "%"},
      {"measurement": "Weight change", "setting": "Mus musculus [33]", "value": -18, "unit": "%"}
    ]}
  ]
}
